ChEMBL document CHEMBL3351464, “Identifying novel selective non-nucleoside DNA methyltransferase 1 inhibitors through docking-based virtual screening” (J Med Chem, 2014)
The source made the active and inactive calls. No cut-off for these calls is given here.

Legend:
[1] = target: DNA (cytosine-5)-methyltransferase 1 (Mus musculus) (UniProt P13864); experiment: Inhibition of N-terminal His6-tagged mouse DNMT1 (731 to 1602 residues) expressed in Escherichia coli BL21 (DE3) at 50 uM incubated for 15 mins before addition of [3H]-SAM and poly(dI-dC).poly(dI-dC) by liquid scintillation counting based radioactive methylation assay
In short: (§1)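 Enzyme was preincubated with compound for 15 min at room temperature, then reacted for 60 min at 37°C. Products were filter-captured, washed and counted by scintillation. IC50 came from a nonlinear dose-response fit; single-point tests used 50 µM.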

[2] = system: HCT-116; experiment: Antiproliferative activity against human HCT116 cells assessed as inhibition of cell proliferation at 1.25 to 10 uM after 24 to 72 hrs by MTT assay; assay type: functional, cell-based
In short: (§2)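 HCT116 maintained in McCoy's 5A and Capan-1 in DMEM, each with 10% FBS, at 37°C under 5% CO2. Cells were exposed to a range of compound concentrations from DMSO stocks, with DMSO-matched controls. Viability was read by MTT absorbance at 490 nm, and percent proliferation was normalized to control cells.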

[3] = target: T1, DNA (cytosine-5)-methyltransferase 1 (Mus musculus, UniProt P13864); experiment: Inhibition of N-terminal His6-tagged mouse DNMT1 (731 to 1602 residues) expressed in Escherichia coli BL21 (DE3) incubated for 15 mins before addition of [3H]-SAM and poly(dI-dC).poly(dI-dC) by liquid scintillation counting based radioactive methylation assay; in short: as §1
[4] = system: CAPAN-1; experiment: Antiproliferative activity against human Capan1 cells assessed as inhibition of cell proliferation at 1.25 to 10 uM after 24 to 72 hrs by MTT assay; assay type: functional, cell-based; in short: as §2
[5] = target: T2, Histone-lysine N-methyltransferase EHMT2 (Homo sapiens, UniProt Q96KQ7); experiment: Inhibition of G9a (unknown origin) incubated for 15 mins before addition of biotinylated peptide H3 (1 to 21) and SAM by methylation assay
T2 sequence (Q96KQ7 whole entry): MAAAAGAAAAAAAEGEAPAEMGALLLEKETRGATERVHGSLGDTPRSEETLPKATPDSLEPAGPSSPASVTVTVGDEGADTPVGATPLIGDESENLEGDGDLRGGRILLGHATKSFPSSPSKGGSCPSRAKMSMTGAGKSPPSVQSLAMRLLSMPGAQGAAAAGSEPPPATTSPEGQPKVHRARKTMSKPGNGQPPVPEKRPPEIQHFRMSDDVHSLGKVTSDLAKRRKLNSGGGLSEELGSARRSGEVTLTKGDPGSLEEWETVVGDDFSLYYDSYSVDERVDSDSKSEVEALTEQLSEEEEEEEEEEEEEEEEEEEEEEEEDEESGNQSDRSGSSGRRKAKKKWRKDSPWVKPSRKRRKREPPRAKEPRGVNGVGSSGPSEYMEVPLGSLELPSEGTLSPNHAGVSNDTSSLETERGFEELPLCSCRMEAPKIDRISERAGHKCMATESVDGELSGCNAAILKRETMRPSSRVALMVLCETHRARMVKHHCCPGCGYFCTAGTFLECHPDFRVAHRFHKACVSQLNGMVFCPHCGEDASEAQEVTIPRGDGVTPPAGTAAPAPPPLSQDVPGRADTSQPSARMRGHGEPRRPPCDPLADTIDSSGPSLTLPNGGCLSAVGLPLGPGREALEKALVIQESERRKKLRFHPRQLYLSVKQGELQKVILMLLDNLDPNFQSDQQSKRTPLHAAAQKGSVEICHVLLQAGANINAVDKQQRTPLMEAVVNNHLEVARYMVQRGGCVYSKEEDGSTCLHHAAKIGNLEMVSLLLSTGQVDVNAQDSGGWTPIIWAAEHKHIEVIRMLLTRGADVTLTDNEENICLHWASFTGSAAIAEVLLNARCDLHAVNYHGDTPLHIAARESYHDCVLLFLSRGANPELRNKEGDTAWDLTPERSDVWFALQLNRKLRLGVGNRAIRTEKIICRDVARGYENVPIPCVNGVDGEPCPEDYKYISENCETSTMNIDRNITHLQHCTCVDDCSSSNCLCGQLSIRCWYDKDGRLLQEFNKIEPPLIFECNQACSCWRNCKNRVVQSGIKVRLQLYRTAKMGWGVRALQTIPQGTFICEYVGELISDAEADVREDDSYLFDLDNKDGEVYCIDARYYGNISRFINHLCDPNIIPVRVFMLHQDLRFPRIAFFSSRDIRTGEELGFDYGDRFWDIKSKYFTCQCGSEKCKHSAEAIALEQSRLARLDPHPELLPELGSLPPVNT
In short: (§3)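 AlphaLISA assays were run in modified Tris pH 9.0 with 100 nM biotinylated H3(1-21) and SAM at Km: MLL1 2 nM enzyme with 2 μM SAM; SUV39H1 3 nM with 20 μM; SET7/9 0.2 nM with 0.22 μM; G9a 0.03 nM with 50 μM. Enzyme and compound were preincubated for 15 min, then reacted for 60 min at room temperature before the beads were added. IC50 came from a nonlinear dose-response fit.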

[6] = target: DNA (cytosine-5)-methyltransferase 3A (Homo sapiens, UniProt Q9Y6K1); experiment: Inhibition of DNMT3A (unknown origin) incubated for 15 mins before addition of [3H]-SAM and poly(dI-dC).poly(dI-dC) by liquid scintillation counting based radioactive methylation assay
[7] = target: T3, Histone-lysine N-methyltransferase SETD7 (Homo sapiens, UniProt Q8WTS6); experiment: Inhibition of SET7/9 (unknown origin) incubated for 15 mins before addition of biotinylated peptide H3 (1 to 21) and SAM by methylation assay; in short: as §3
T3 sequence (Q8WTS6 whole entry): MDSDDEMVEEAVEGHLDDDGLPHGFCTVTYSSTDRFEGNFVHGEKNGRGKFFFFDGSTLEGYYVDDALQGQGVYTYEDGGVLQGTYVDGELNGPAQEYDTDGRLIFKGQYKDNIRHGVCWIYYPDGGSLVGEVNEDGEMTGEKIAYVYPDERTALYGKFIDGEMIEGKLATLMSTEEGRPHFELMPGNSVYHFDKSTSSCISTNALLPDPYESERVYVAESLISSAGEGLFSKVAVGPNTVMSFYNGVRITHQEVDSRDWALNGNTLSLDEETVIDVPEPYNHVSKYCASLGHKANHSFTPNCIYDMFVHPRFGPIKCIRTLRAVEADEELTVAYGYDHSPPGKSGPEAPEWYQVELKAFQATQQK

[8] = target: Histone-lysine N-methyltransferase 2A (Homo sapiens, UniProt Q03164); experiment: Inhibition of MLL1 (unknown origin) incubated for 15 mins before addition of biotinylated peptide H3 (1 to 21) and SAM by methylation assay; in short: as §3
[9] = target: DNA (cytosine-5)-methyltransferase 1 (Mus musculus) (UniProt P13864); experiment: Inhibition of N-terminal His6-tagged mouse DNMT1 (731 to 1602 residues) at 200 uM expressed in Escherichia coli BL21 (DE3) incubated for 2 hrs using S-adenosylmethionine by ELISA
In short: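 Mouse DNMT1 was purified by HisTrap, SUMO-tag cleavage, heparin and gel filtration. 200 nM enzyme was incubated with 200 μM compound (1% DMSO) and AdoMet in DNMT assay buffer at 37°C for 2 h. Capture and detection antibodies were then applied, followed by developer for 10 min at room temperature. Absorbance was read at 450 nm, with AdoHcy as reference.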

[10] = target: DNA (cytosine-5)-methyltransferase 3B (Homo sapiens, UniProt Q9UBC3); experiment: Inhibition of DNMT3B (unknown origin) incubated for 15 mins before addition of [3H]-SAM and poly(dI-dC).poly(dI-dC) by liquid scintillation counting based radioactive methylation assay
[11] = Binding affinity to DNA (unknown origin) at 0.0625 to 0.5 mM by ethidium bromide dye based agarose gel electrophoresis method
[12] = target: DNA (cytosine-5)-methyltransferase 1 (Mus musculus) (UniProt P13864); experiment: (§4) Binding affinity to N-terminal His6-tagged mouse DNMT1 (731 to 1602 residues) expressed in Escherichia coli BL21 (DE3) by SPR assay
In short: (§5)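 Measured by SPR at 25°C. Purified mouse DNMT1 was amine-coupled to a CM5 chip in 10 mM sodium acetate pH 5.0 and equilibrated overnight in HBS-EP (10 mM HEPES pH 7.4, 150 mM NaCl, 3 mM EDTA, 0.05% P20, 0.1% DMSO). Serially diluted compounds were injected with 120 s contact and 120 s dissociation, and KD was derived by the instrument evaluation software.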

[13] = target: T1, DNA (cytosine-5)-methyltransferase 1; experiment: as §4; in short: as §5
[14] = target: T4, Histone-lysine N-methyltransferase SUV39H1 (Homo sapiens, UniProt O43463); experiment: Inhibition of SUV39H1 (unknown origin) incubated for 15 mins before addition of biotinylated peptide H3 (1 to 21) and SAM by methylation assay; in short: as §3
T4 sequence (O43463 whole entry): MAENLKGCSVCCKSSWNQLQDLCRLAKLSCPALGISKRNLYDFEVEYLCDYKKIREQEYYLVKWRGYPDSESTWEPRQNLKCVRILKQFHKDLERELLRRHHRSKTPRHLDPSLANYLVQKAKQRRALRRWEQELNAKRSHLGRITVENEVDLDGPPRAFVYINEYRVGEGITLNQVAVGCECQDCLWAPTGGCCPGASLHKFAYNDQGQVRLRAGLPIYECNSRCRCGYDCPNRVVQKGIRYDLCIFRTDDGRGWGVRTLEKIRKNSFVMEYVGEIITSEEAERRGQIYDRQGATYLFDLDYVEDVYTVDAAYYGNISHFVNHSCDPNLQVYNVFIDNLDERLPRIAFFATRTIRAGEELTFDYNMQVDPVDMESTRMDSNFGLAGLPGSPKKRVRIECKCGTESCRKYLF

T1 sequence (P13864 whole entry, the tested form may be a part): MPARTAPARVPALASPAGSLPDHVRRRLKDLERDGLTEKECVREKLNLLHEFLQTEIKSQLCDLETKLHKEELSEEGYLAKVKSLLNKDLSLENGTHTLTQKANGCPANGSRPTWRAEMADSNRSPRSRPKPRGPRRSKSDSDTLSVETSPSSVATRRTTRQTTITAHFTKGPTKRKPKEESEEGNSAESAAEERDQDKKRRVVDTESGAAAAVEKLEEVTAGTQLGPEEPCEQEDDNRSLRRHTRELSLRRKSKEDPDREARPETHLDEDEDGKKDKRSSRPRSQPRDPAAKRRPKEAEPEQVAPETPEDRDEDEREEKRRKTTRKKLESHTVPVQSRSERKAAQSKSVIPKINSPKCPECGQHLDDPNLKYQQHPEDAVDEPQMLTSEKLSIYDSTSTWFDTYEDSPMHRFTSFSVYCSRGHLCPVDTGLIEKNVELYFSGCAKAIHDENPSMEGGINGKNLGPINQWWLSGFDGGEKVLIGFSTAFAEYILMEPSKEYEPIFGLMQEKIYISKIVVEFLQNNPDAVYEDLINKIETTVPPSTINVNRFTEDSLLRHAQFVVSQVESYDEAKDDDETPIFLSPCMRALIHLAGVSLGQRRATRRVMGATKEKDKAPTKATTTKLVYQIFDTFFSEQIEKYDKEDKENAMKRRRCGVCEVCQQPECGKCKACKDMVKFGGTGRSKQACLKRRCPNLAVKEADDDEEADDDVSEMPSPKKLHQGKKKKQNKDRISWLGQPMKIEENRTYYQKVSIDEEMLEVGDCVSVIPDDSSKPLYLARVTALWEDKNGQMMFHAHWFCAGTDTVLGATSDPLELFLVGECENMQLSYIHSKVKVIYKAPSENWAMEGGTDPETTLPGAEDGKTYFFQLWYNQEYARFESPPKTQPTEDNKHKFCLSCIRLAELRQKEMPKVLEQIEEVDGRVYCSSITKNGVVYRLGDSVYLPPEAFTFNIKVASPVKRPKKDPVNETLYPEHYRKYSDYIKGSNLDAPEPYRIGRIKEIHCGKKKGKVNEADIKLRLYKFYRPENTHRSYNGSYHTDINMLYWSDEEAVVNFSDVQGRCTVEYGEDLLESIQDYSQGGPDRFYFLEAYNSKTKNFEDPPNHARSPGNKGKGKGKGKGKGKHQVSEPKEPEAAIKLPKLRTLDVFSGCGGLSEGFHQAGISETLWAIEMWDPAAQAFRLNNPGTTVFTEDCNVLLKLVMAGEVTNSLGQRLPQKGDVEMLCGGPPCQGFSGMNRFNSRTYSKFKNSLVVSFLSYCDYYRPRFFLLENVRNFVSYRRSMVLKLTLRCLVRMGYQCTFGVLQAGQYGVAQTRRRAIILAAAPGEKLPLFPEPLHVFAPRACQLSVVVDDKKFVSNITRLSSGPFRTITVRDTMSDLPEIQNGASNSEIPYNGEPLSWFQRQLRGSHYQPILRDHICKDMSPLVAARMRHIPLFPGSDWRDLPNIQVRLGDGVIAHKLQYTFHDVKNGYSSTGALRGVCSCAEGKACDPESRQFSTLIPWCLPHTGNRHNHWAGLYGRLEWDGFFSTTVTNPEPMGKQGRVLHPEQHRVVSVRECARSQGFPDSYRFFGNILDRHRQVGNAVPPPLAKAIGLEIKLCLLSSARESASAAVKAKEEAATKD
DNA (cytosine-5)-methyltransferase 1 (Mus musculus), sequence (P13864 whole entry, the tested form may be a part): as above
DNA (cytosine-5)-methyltransferase 3A, sequence (Q9Y6K1 whole entry, looked up): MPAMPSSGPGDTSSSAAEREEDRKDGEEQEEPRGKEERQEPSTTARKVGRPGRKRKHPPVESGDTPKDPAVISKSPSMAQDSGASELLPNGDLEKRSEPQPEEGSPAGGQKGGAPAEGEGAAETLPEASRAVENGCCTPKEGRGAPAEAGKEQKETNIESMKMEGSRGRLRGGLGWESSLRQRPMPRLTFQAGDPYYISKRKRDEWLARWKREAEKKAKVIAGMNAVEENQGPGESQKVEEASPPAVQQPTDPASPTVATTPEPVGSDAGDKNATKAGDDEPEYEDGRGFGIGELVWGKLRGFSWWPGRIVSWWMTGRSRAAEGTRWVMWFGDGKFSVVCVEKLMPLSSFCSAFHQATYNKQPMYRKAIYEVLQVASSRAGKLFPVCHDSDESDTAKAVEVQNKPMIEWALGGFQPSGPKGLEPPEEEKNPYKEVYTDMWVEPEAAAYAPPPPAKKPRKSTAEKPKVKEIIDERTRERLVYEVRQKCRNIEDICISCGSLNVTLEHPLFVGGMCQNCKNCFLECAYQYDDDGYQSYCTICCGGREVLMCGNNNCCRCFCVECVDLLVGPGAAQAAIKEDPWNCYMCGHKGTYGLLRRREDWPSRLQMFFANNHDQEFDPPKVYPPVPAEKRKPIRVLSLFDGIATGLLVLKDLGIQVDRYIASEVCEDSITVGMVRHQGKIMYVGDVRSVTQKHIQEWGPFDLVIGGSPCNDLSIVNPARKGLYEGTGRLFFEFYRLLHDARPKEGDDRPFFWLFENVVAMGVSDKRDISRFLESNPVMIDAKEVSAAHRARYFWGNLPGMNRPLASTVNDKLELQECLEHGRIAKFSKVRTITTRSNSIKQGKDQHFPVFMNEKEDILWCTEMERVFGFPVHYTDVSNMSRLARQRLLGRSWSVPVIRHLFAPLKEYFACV

Work on `CNCC(O)Cn1c(C)c(C)c2ccccc21` (racemic) yielded an inhibition [1] of 1.1%.

For `CC(C)NC[C@@H](O)COC(Cn1c2ccccc2c2ccccc21)Cn1c2ccccc2c2ccccc21`, the inhibition [2] was “Active”, the IC50 [3] was 2.5 µM and the inhibition [4] was “Active”.

Work on `OC(CN1CCOCC1)Cn1c2ccccc2c2ccccc21` (racemic) yielded an inhibition [1] of -5%.

Work on `OC(CNCCc1c[nH]c2ccccc12)Cn1c2ccccc2c2ccccc21` (racemic) yielded an IC50 [5] of over 150 µM, an IC50 [6] of over 200 µM and an IC50 [7] of over 150 µM. It also gave an IC50 [8] of over 150 µM, an inhibition [9] of over 60% and an IC50 [10] of over 200 µM. The Activity [11] was “inactive”, the Activity [12] was “Dose-dependent effect” and the Kd [13] was 1.09 µM. It also gave an IC50 [3] of 10.3 µM and an IC50 [14] of over 150 µM.

Work on `OC(CNC1CC1)Cn1c2ccccc2c2ccccc21` (racemic) yielded an inhibition [1] of 42.6%.

`OCCCNCC(O)Cn1c2ccccc2c2ccccc21` (racemic) showed an inhibition [1] of 42.5%.

In the case of `COCCNCC(O)Cn1c2ccccc2c2ccccc21` (racemic), the inhibition [1] is reported as 71% and the IC50 [3] is reported as 29.6 µM.

`OC(CNCCc1ccccc1)Cn1c2ccccc2c2ccccc21` (racemic) showed an inhibition [1] of 73.9% and an IC50 [3] of 20.7 µM.

In the case of `CC(C)NC[C@H](O)COC(Cn1c2ccccc2c2ccccc21)Cn1c2ccccc2c2ccccc21`, the inhibition [2] is reported as “Active”, the IC50 [3] is reported as 1.8 µM and the inhibition [4] is reported as “Active”.

With `COc1cccc2c1C(=O)c1c(O)c3c(c(O)c1C2=O)C[C@@](O)(C(=O)CO)C[C@@H]3O[C@H]1C[C@H](N)[C@H](O)[C@H](C)O1` the Activity [11] was “Active”.

For `CCCN(CCC)CC(O)Cn1c2ccccc2c2ccccc21` (racemic), the inhibition [1] was 5.5%.

With `Nc1ncnc2c1ncn2[C@@H]1O[C@H](CSCC[C@H](N)C(=O)O)[C@@H](O)[C@H]1O` the inhibition [9] was “Active”.

For `OC(CNCc1ccccc1)Cn1c2c(c3ccccc31)CCCC2` (racemic), the inhibition [1] was 62.9% and the IC50 [3] was 80.9 µM.

For `Cc1cc(Nc2ccc(NC(=O)c3ccc(Nc4ccnc5ccccc45)cc3)cc2)nc(N)n1`, the Activity [11] was “Active”.

With `CC1CCN(CC(O)Cn2c3ccccc3c3ccccc32)CC1` (racemic) the inhibition [1] was 52.4% and the IC50 [3] was 84.1 µM.

For `O[C@H](CNCCc1c[nH]c2ccccc12)Cn1c2ccccc2c2ccccc21`, the inhibition [2] was “Active”, the IC50 [3] was 7.3 µM and the inhibition [4] was “Active”.

`OC(CNCC1CCCO1)Cn1c2ccccc2c2ccccc21` (racemic) showed an inhibition [1] of 40.1%.

Molecule `OC(CNCCc1c[nH]c2ccccc12)Cn1c2ccc(Cl)cc2c2cc(Cl)ccc21` (racemic) has an inhibition [1] of 89.5% and an IC50 [3] of 2.5 µM.

For `O[C@@H](CNCCc1c[nH]c2ccccc12)Cn1c2ccccc2c2ccccc21`, the inhibition [2] was “Active”, the IC50 [3] was 15.6 µM and the inhibition [4] was “Active”.

Work on `OC(CNCCOc1ccccc1)Cn1c2ccccc2c2ccccc21` (racemic) yielded an inhibition [1] of 29.7%.

`OCCNCC(O)Cn1c2ccc(Br)cc2c2cc(Br)ccc21` (racemic) gave an inhibition [1] of 99.7% and an IC50 [3] of 14.1 µM.

Work on `Cc1c(C)n(CC(O)CNC2CCCCC2)c2ccccc12` (racemic) yielded an inhibition [1] of 2.4%.

`COc1ccc(NCC(O)Cn2c3ccccc3c3ccccc32)cc1` (racemic) gave an inhibition [1] of 0.6%.
